Data set [1] has as its system P. falciparum K1 (CQ-resistant strain). Nature of the data set: In vitro antimalarial activity, P. falciparum K1. The data set is classed as cell-based, Plasmodium falciparum. Conditions: for K1 Relative SI: selective index (CC50/IC50), relative to SKM13-2HCl = 1.
A further data set deals with P. berghei NK65. Nature of the data set: 4-day suppressive test in P. berghei NK65-infected ICR mice. The data set is classed as in vivo, Plasmodium berghei (ICR mice). An outline of the steps: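 6-week-old ICR-1 mice were inoculated on day 0 with 107 blood-stage P. berghei NK65. The test compound was given i.v. at 10, 20 or 30 mg/kg once daily for 4 days. Body weight, survival and blood parasites were recorded daily for 2 weeks. At 8 dpi mice were euthanized and livers and spleens harvested.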

In data set [2] the test system is P. falciparum 3D7 (CQ-sensitive strain). Nature of the data set: In vitro antimalarial activity, P. falciparum 3D7. It is filed as cell-based, Plasmodium falciparum. To be noted: for 3D7 Relative SI: selective index (CC50/IC50), relative to SKM13-2HCl = 1.
Data set [3] is described as follows: Solubility in deionized water. It is filed as physicochemical. Conditions: saturated aqueous solution, HPLC UV 342 nm. In short, it runs like this:
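Saturated solutions of the test compound salt were made in deionized water and measured by UHPLC with UV detection at 342 nm. 1% TFA in water was added to the solvent to keep the salt form. Standards at 5 concentrations gave a linear regression, from which solubility was calculated.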

A short description of data set [4]: Turbidity of 1 mM drug in cell culture media. The data set is classed as physicochemical. To be noted: 1 mM dissolved in cell culture media (DMEM).
For a further data set, the system named is Vero cells. Nature of the data set: Cytotoxicity test using the MTT assay. It is filed as cell-based. Conditions: read-out: Vero CC50, 2-day compound exposure. An outline of the steps: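 Vero cells were seeded at 104 per well in DMEM with 10% FBS. 12 h later, serial concentrations of test compound were added for 2 days at 37°C, 5% CO2. MTT was then added for 2 h and absorbance read at 490 nm. CC50 was derived from percentage growth inhibition. Run in triplicate, mean±SD.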
(In general: Tetrazolium assays rely on reduction of a dye to a coloured formazan, in cell work by metabolically active cells.)

Data set [5] is described as follows: In vivo PK assessment in mice. More on the design: species or system ICR mice. To be noted: oral, 5 mg/kg single dose. In short, it runs like this: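 Healthy female 7-week-old ICR mice (about 30 g), kept under specific pathogen-free conditions, three per group. Each got a single oral dose of test compound at 5 mg/kg. Blood was drawn at various times and plasma stored at −80°C. Levels were measured by LC–MS/MS with calibration and QC standards. Kinetic parameters came from regression of plasma concentration versus time.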

Setting [6] is: 10 mg/kg i.v. once daily for 4 days.
Where [7] appears, read: 20 mg/kg, organs collected 8 dpi.

Regarding `CCN(CC)CCCC(C)Nc1ccnc2cc(Cl)ccc12` (centres unmarked) [CQ, Chloroquine], in data set [1], the “K1 Relative SI” value was 3.5. In addition, the parasitemia result in the data set with P. berghei NK65 (setting [6]) is given as “significantly reduced parasite density”. In addition, the “3D7 Relative SI” value in data set [2] came to 6.0.
Usually IC50 stands for the point on the concentration scale where inhibition reaches its midpoint. One may read the CC50 as the concentration giving 50% cytotoxicity. In the case of `CN(C)CCNC(=O)/C=C/[C@H](Cc1ccccc1)Nc1ccnc2cc(Cl)ccc12` [SKM13-2HCl], in data set [3], the “solubility in deionized water” value worked out at 850.8 mg/mL. Also, the IC50 in data set [1] (read-out: K1 IC50, P. falciparum K1, synchronized parasites) came to 366 ± 19.8 nM; in data set [2] (read-out: 3D7 IC50, P. falciparum 3D7, synchronized parasites), 53.1 ± 10 nM. In addition, the “K1 Relative SI” value in data set [1] amounted to 1. Besides, the turbidity entry in data set [4] is “transparent”. Besides, the parasitemia entry in the data set with P. berghei NK65 (setting [6]) is given as “increased parasitemia”; in the data set with P. berghei NK65 (20 mg/kg i.v. once daily for 4 days) it was “effectively suppressed parasitemia”; with P. berghei NK65 (30 mg/kg i.v. once daily for 4 days), “effectively suppressed parasitemia”. Also, the body weight entry in the data set with P. berghei NK65 (10 mg/kg i.v. once daily for 4 days, infected mice) was “not observed”. In addition, the liver pigmentation result in the data set on P. berghei NK65 (setting [7]) is “decreased liver pigmentation”. Also, the spleen size result in the data set on P. berghei NK65 (setting [7]) was “same size as those of the normal or CQ-treated groups”. In the data set with P. berghei NK65 (30 mg/kg once daily, 6 dpi), the “curative effect (survival)” value was “complete curative effect”. Moreover, the CC50 in the data set on Vero cells worked out at 55200 ± 1100 nM. The “3D7 Relative SI” value in data set [2] worked out at 1.0. In addition, in data set [5], the “Tmax_h, time to peak concentration” value turned out to be 15 min. The “elimination half-life (t1/2)” value in data set [5] (comparison of both drugs) was “similar”. Besides, in data set [5] (versus SAM13-2HCl), the “Cmax/AUC higher than that of SAM13-2HCl” value is 2 fold.

Source of the values: publication PMC10915268 (Parasites, Hosts and Diseases, 2024).
